The record followed here is ChEMBL document CHEMBL3045942, “Design, synthesis, and anti-tobacco mosaic virus (TMV) activity of phenanthroindolizidines and their analogues” (2012).

As usually defined, the inhibition is the percentage by which the read-out fell short of the control.

Common to all, as to type: functional
Experiment [1] deals with Tobacco mosaic virus. The experiment can be described thus: Antiviral activity against Tobacco mosaic virus (TMV) assessed as inhibition at 500 ug/mL. The procedure, abridged:
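Half-leaf method on fresh Nicotiana tabacum var. Xanthi nc leaves at the 5–6 growth stage. Leaves were inoculated by juice-leaf rubbing with TMV at 5.88 × 10−2 μg mL−1, then cut in halves along the main vein. Halves were immersed 20 min in compound solution or double-distilled water as control, then kept 25 °C for 72 h. Inhibition % = (mean control lesions − mean treated lesions)/mean control lesions × 100. At least 3 replicates.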

The test system of experiment [2] is Tobacco mosaic virus. Kind of experiment: Antiviral activity against Tobacco mosaic virus (TMV) assessed as inhibition at 1 ug/mL.
The subject of experiment [3] is Tobacco mosaic virus. The experiment can be described thus: In vivo antiviral activity against Tobacco mosaic virus (TMV) inoculated right side of Nicotiana tabacum L. leaves assessed as protection effect at 500 ug/mL preincubated 12 hr before viral challenge measured after 3 to 4 days. The procedure, abridged:
(§1)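 Protective test on same-age growing Xanthi nc tobacco leaves. Compound solution was smeared on the left half and solvent on the right half as control. After 12 h, leaves were inoculated with TMV applied by brush. Inhibition % = (mean control lesions − mean treated lesions)/mean control lesions × 100. Three replicates.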

Experiment [4] deals with Tobacco mosaic virus. Kind of experiment: In vivo antiviral activity against Tobacco mosaic virus (TMV) pre-inoculated Nicotiana tabacum L. leaves assessed as curative effect at 500 ug/mL measured after 3 to 4 days. Put shortly:
(§2)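 Curative test on same-age growing Xanthi nc leaves. Whole leaves were first inoculated with TMV (6.0 × 10−3 mg mL−1), then washed with water and dried. Compound solution was smeared on the left half and solvent on the right half as control. Local lesions were counted 3–4 days after inoculation, and inhibition % was derived from mean lesion numbers. Three replicates.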

The test system of experiment [5] is Tobacco mosaic virus. The experiment can be described thus: Antiviral activity against Tobacco mosaic virus (TMV) inoculated in 5-6 growth stage leaf assessed as inhibition effect at 100 ug/mL at 25 degC after 72 hr by half-leaf method. Put shortly:
(§3)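 Half-leaf assay on fresh leaves of Nicotiana tabacum var. Xanthi nc at the 5–6 growth stage. Leaves were rub-inoculated with leaf juice (TMV 5.88 × 10−2 μg mL−1) and cut in halves along the main vein. One half was immersed in compound solution and the other in double-distilled water for 20 min, then kept at 25 °C for 72 h. Inhibition % = (mean control lesions − mean treated lesions)/mean control lesions × 100. At least 3 replicates.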

In experiment [6] the test system is Tobacco mosaic virus. Kind of experiment: Antiviral activity against Tobacco mosaic virus (TMV) inoculated in 5-6 growth stage leaf assessed as inhibition effect at 500 ug/mL at 25 degC after 72 hr by half-leaf method. Put shortly:
as §3

Experiment [7] relates to Tobacco mosaic virus. Kind of experiment: In vivo antiviral activity against Tobacco mosaic virus (TMV) inoculated right side of Nicotiana tabacum L. leaves assessed as protection effect at 100 ug/mL preincubated 12 hr before viral challenge measured after 3 to 4 days. The procedure, abridged:
as §1

The subject of experiment [8] is Tobacco mosaic virus. The experiment can be described thus: In vivo antiviral activity against Tobacco mosaic virus (TMV) pre-inoculated Nicotiana tabacum L. leaves assessed as curative effect at 100 ug/mL measured after 3 to 4 days. Put shortly: as §2
The test system of experiment [9] is Tobacco mosaic virus. The experiment can be described thus: In vivo antiviral activity against Tobacco mosaic virus (TMV) inoculated left side of Nicotiana tabacum L. leaves assessed as inactivation effect at 100 ug/mL co-incubated with virus measured after 3 to 4 days. The procedure, abridged: (§4)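 Inactivation test in N. tabacum var. Xanthi nc. Virus was mixed with an equal volume of compound solution for 30 min and the mixture inoculated on the left leaf half. The right half received a solvent–virus mixture as control. Local lesions were counted 3–4 days after inoculation. Inhibition % was calculated from mean lesion numbers of control versus treated halves. Three replicates.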

Experiment [10] deals with Tobacco mosaic virus. Kind of experiment: In vivo antiviral activity against Tobacco mosaic virus (TMV) inoculated left side of Nicotiana tabacum L. leaves assessed as inactivation effect at 500 ug/mL co-incubated with virus measured after 3 to 4 days. The procedure, abridged: as §4

Consider `CC(=O)N1CN(C(C)=O)C(=O)NC1=O`, for which, in experiment [1], the inhibition at 500 µg/mL is 50%.

Consider `COc1cc2c3c(c4ccc(O)cc4c2cc1OC)CN1CCC[C@@H]1C3`, for which, in experiment [2], the inhibition at 1 µg/mL was 70%.

For `O=C1NCNC(=O)N1`, the inhibition at 500 µg/mL in [1] was 50%.

Turning to `COc1ccc2c3c(c4cc(OC)c(OC)cc4c2c1)CN1CCC[C@H]1C3`, the Activity is 70.2% in experiment [3]; 65.1% in [4]; 51.3% in experiment [7]; 43.7% in experiment [8]; 40.3% in experiment [9]; 59.8% in experiment [10]. Also, in [5], the inhibition at 100 µg/mL stood at 50%. Further, the inhibition at 500 µg/mL in experiment [6] was 71.2%.

On to `COc1cc2c3c(c4cc(OC)c(OC)cc4c2cc1OC)CN1CCC[C@H]1C3` [(S)-TYLOPHORINE], for which the Activity in [3] stood at 56.8%; in experiment [4], 53.8%; in [7] it was 28.6%; in experiment [8] it was 37%; in [9], 34.2%; in [10] it was 50.5%. For the same compound, the inhibition at 100 µg/mL in experiment [5] stood at 36.9%. Further, the inhibition at 500 µg/mL in experiment [6] was 54.1%.

Turning to `COc1cc2c3c(c4cc(OC)c(OC)cc4c2cc1OC)NC(=O)[C@@H]1CCCN1C3`, the Activity was 29.7% in [3]; 31.5% in [4]; 7.6% in experiment [7]; 0% in [8]; 22.2% in experiment [9]; 32.9% in [10]. For the same compound, the inhibition at 100 µg/mL in [5] was 4.6%. Besides, in experiment [6], the inhibition at 500 µg/mL was 34.8%.
